Laboratory results reported in ChEMBL document CHEMBL3616378 (J Med Chem, 2015).

Tests used:
[1] = Plasma concentration in Sprague-Dawley rat at 1 mg/kg, ip after 1 hr; format: ADME, organism-based
Method in brief: (§1)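 Separate experiment: single ip doses of 1, 3 and 10 mg/kg to rats, compound in water adjusted to pH 7–7.5 with NaOH; plasma (with csf) sampled at 0.5, 1 and 4 h; mean plasma concentrations ± SEM reported.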

[2] = target: T1, Metabotropic glutamate receptor 3 (Homo sapiens, UniProt Q14832); assay: Agonist activity at human recombinant mGlu3 receptor expressed in AV12 cells assessed as inhibition of forskolin-stimulated cAMP production after 1 hr by fluorescence assay; format: functional, cell-based
T1 sequence (Q14832 whole entry): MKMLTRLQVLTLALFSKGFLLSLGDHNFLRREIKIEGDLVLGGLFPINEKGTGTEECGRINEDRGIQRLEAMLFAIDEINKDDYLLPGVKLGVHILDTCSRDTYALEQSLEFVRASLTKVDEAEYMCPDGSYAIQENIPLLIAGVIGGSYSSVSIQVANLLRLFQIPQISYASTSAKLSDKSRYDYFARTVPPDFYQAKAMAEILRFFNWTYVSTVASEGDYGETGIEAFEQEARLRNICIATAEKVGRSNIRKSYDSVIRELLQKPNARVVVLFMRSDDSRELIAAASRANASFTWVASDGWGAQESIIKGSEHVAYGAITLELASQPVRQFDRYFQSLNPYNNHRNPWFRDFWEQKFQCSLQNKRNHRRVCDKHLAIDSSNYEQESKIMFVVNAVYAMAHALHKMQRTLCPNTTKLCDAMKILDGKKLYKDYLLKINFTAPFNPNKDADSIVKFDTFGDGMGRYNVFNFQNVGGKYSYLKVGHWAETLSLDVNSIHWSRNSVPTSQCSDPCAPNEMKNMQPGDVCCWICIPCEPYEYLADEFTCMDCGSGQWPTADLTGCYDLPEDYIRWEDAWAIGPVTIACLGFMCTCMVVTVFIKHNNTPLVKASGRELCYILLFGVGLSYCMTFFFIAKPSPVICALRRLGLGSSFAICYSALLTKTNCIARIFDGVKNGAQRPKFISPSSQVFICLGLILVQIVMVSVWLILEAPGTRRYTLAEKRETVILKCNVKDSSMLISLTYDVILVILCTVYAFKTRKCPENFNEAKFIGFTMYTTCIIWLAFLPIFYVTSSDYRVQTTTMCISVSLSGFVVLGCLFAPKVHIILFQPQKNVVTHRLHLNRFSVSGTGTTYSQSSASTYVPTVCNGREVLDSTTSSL

[3] = target: T1, Metabotropic glutamate receptor 3; assay: Antagonist activity at human recombinant mGlu3 receptor expressed in AV12 cells assessed as reversal of DCG-4-inhibited, forskolin-stimulated cAMP production after 1 hr by fluorescence assay; format: functional, cell-based
[4] = target: Metabotropic glutamate receptor 5 (Homo sapiens, UniProt P41594); assay: Agonist activity at human recombinant mGlu5 receptor expressed in AV12 cells assessed as stimulation of Ca2+ mobilization after 1 hr by FLIPR assay; format: functional, cell-based
Metabotropic glutamate receptor 5, sequence (P41594 whole entry): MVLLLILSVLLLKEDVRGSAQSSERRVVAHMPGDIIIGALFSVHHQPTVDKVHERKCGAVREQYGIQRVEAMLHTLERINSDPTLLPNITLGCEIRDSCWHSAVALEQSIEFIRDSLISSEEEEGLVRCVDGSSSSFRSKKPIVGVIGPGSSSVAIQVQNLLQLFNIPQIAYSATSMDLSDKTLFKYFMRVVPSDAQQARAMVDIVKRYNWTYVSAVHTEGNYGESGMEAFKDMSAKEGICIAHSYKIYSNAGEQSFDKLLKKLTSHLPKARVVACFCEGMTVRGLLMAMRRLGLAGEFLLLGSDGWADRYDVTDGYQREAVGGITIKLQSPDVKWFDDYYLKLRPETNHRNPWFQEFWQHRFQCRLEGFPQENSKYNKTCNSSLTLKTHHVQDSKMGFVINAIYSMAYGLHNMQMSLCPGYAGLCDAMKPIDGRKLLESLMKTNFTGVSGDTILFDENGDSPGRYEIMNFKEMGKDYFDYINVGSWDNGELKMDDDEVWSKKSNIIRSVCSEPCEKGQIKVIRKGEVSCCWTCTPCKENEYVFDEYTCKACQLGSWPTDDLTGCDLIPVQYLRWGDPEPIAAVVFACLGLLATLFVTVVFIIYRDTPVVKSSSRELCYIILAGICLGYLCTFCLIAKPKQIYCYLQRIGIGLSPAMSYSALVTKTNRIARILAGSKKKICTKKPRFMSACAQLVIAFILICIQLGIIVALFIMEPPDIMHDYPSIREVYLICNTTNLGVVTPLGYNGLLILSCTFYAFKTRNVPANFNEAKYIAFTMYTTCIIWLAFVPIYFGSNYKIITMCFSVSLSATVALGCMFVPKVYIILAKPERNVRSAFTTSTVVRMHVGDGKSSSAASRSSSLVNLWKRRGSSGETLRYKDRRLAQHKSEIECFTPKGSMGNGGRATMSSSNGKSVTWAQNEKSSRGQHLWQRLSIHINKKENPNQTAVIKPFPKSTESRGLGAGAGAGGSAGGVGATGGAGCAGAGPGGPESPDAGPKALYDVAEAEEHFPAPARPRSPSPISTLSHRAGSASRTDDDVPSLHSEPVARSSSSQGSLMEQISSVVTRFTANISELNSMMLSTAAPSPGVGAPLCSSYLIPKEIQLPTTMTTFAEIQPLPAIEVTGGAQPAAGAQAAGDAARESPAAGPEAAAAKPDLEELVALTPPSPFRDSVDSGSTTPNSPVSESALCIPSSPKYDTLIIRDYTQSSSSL

[5] = target: Metabotropic glutamate receptor 6 (Homo sapiens, UniProt O15303); assay: Agonist activity at human recombinant mGlu6 receptor expressed in AV12 cells assessed as inhibition of forskolin-stimulated cAMP production after 1 hr by fluorescence assay; format: functional, cell-based
[6] = Plasma concentration in Sprague-Dawley rat at 1 mg/kg, ip after 4 hrs; format: ADME, organism-based; method in brief: as §1
[7] = target: Metabotropic glutamate receptor 7 (Homo sapiens, UniProt Q14831); assay: Antagonist activity at human recombinant mGlu7 receptor expressed in AV12 cells assessed as inhibition of glutamate-stimulated Ca2+ mobilization after 1 hr by FLIPR assay; format: functional, cell-based
[8] = Cmax in Sprague-Dawley rat at 1 mg/kg, iv; format: ADME, organism-based; set-up: dose 1 mg/kg, route intravenous; conditions: in vivo
Method in brief: (§2)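 Fasted male Sprague–Dawley rats (~250 g) received a single dose of compound dissolved in water and adjusted to pH 7–7.5 with NaOH, given iv, by oral gavage or ip. Serial blood samples (11–12 per rat) were drawn from a jugular vein catheter into EDTA and kept frozen. Plasma was mixed with methanol:water (1:1) containing an analogue internal standard for analysis. Mean plasma parameters are reported.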

[9] = target: Metabotropic glutamate receptor 3 (Homo sapiens, UniProt Q14832, D279E/Q306L); assay: Agonist activity at human recombinant mGlu3 receptor D279E and Q306L mutant expressed in AV12 cells assessed as stimulation of Ca2+ mobilization after 1 hr by FLIPR assay; format: functional, cell-based
[10] = target: Metabotropic glutamate receptor 8 (Homo sapiens, UniProt O00222); assay: Agonist activity at human recombinant mGlu8 receptor expressed in AV12 cells assessed as inhibition of forskolin-stimulated cAMP production after 1 hr by fluorescence assay; format: functional, cell-based
Metabotropic glutamate receptor 8, sequence (O00222 whole entry): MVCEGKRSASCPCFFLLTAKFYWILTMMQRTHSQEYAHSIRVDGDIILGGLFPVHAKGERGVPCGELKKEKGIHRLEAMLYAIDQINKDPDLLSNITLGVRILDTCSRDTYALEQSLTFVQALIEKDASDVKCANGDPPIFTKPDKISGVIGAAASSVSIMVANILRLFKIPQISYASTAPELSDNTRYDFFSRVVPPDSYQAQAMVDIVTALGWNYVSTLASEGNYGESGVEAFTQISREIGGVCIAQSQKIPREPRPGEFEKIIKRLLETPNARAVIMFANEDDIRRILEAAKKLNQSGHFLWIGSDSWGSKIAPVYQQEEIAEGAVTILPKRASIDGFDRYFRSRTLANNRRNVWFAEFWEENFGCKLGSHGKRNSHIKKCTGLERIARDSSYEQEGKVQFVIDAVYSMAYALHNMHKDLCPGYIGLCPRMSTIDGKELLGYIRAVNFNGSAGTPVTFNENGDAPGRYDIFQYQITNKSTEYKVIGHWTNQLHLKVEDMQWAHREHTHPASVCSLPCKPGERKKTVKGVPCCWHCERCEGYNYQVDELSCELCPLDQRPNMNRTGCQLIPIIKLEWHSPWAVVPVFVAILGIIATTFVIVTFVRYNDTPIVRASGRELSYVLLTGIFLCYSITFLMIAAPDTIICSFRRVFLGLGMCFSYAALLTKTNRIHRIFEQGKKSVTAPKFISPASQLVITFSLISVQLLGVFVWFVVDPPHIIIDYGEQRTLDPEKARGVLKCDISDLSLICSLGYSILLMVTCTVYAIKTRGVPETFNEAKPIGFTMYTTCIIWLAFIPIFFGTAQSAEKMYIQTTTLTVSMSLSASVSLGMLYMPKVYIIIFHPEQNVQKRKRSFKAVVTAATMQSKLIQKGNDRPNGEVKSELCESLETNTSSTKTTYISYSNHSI

[11] = target: T1, Metabotropic glutamate receptor 3; assay: Agonist activity at wild type human recombinant mGlu3 receptor expressed in AV12 cells assessed as stimulation of Ca2+ mobilization after 1 hr by FLIPR assay; format: functional, cell-based
[12] = Cmax in Sprague-Dawley rat at 5 mg/kg, po; format: ADME, organism-based; set-up: dose 5 mg/kg, route oral; conditions: in vivo; method in brief: as §2
[13] = Drug level in Sprague-Dawley rat cerebrospinal fluid at 1 mg/kg, ip after 4 hrs; format: ADME, organism-based; conditions: read-out: Drug uptake
Method in brief: (§3)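 Male Sprague–Dawley rats received single ip doses of 1, 3 or 10 mg/kg. Cerebrospinal fluid and plasma levels were determined at 0.5, 1 and 4 h. Mean csf concentration (nM ± SEM) is reported.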

[14] = Fraction unbound in rat plasma; format: ADME, cell-free
[15] = target: T2, Metabotropic glutamate receptor 2 (Homo sapiens, UniProt Q14416); assay: Agonist activity at wild type human recombinant mGlu2 receptor expressed in AV12 cells assessed as stimulation of Ca2+ mobilization after 1 hr by FLIPR assay; format: functional, cell-based
T2 sequence (Q14416 whole entry): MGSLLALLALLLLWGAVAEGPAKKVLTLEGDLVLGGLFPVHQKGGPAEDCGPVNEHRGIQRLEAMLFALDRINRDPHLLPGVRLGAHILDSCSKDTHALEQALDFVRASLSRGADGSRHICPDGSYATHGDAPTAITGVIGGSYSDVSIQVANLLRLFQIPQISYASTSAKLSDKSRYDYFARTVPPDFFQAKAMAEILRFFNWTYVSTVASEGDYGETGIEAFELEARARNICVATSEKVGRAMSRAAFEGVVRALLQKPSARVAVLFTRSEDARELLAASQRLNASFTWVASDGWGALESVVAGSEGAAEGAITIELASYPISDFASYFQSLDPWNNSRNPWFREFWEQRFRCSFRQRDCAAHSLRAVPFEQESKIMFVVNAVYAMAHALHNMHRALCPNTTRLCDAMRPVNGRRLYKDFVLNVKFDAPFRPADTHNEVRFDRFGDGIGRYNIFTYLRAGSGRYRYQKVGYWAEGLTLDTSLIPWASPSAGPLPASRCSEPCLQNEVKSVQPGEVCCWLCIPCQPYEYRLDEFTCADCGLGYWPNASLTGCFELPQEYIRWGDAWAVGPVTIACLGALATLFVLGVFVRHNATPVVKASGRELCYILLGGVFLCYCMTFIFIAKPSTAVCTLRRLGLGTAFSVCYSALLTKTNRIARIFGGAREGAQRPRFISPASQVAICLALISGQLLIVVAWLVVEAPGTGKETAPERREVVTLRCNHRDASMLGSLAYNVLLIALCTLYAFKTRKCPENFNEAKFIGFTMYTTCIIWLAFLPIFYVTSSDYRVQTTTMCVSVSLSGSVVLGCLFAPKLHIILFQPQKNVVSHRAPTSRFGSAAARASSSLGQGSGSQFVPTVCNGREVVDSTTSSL

[16] = Drug level in Sprague-Dawley rat cerebrospinal fluid at 1 mg/kg, ip after 1 hr; format: ADME, organism-based; conditions: read-out: Drug uptake; method in brief: as §3
[17] = Tmax in Sprague-Dawley rat at 5 mg/kg, po; format: ADME, organism-based; conditions: in vivo
Method in brief: (§4)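 Compound dissolved in water, pH adjusted to 7–7.5 with NaOH; single dose to fasted male Sprague–Dawley rats (~250 g) by oral gavage, intravenous or intraperitoneal route. Serial blood (11–12 samples per rat) from jugular vein catheter into EDTA tubes, centrifuged, frozen; 25 µL plasma mixed with methanol:water (1:1) containing analogue internal standard.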

[18] = target: Voltage-gated inwardly rectifying potassium channel KCNH2 (Homo sapiens, UniProt Q12809); assay: Inhibition of human ERG at 10 uM
[19] = target: T1, Metabotropic glutamate receptor 3; assay: Agonist activity at human recombinant mGlu3 receptor expressed in AV12 cells assessed as stimulation of Ca2+ mobilization after 1.5 hrs by FLIPR assay; format: functional, cell-based
[20] = Drug level in Sprague-Dawley rat cerebrospinal fluid at 1 mg/kg, ip after 0.5 hrs; format: ADME, organism-based; conditions: read-out: Drug uptake; method in brief: as §3
[21] = test system: Rattus norvegicus; assay: Toxicity in Sprague-Dawley rat assessed as impairment of neuromuscular coordination at 3 mg/kg, ip after 1 to 3 hrs by rotarod test; format: organism-based; conditions: in vivo
[22] = AUC (0 to 24 hrs) in Sprague-Dawley rat at 1 mg/kg, iv; format: ADME, organism-based; set-up: time < 24 hr, dose 1 mg/kg, route intravenous; conditions: in vivo; method in brief: as §2
[23] = Drug level in Sprague-Dawley rat cerebrospinal fluid at 3 mg/kg, ip after 0.5 hrs; format: ADME, organism-based; conditions: read-out: Drug uptake; method in brief: as §3
[24] = Volume of distribution at steady state in Sprague-Dawley rat at 1 mg/kg, iv; format: ADME, organism-based; conditions: in vivo, read-out: Vdss; method in brief: as §4
[25] = Oral bioavailability in Sprague-Dawley rat at 5 mg/kg; format: ADME, organism-based; conditions: in vivo; method in brief: as §4
[26] = Drug level in Sprague-Dawley rat cerebrospinal fluid at 10 mg/kg, ip after 4 hrs; format: ADME, organism-based; conditions: read-out: Drug uptake; method in brief: as §3
[27] = target: CYP2D6 (Homo sapiens, UniProt P10635); assay: Inhibition of human CYP2D6 at 10 uM; format: ADME
Method in brief: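 Inhibition of human CYP isoforms was measured with the compound tested at 10 µM.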

[28] = Tmax in Sprague-Dawley rat at 1 mg/kg, ip; format: ADME, organism-based; conditions: in vivo; method in brief: as §4
[29] = AUC (0 to 24 hrs) in Sprague-Dawley rat at 3 mg/kg, ip; format: ADME, organism-based; set-up: time < 24 hr, dose 3 mg/kg, route intraperitoneal; conditions: in vivo; method in brief: as §2
[30] = Cmax in Sprague-Dawley rat at 10 mg/kg, ip; format: ADME, organism-based; set-up: dose 10 mg/kg, route intraperitoneal; conditions: in vivo; method in brief: as §2
[31] = Half life in Sprague-Dawley rat at 1 mg/kg, iv; format: ADME, organism-based; conditions: in vivo; method in brief: as §2
[32] = Drug level in Sprague-Dawley rat cerebrospinal fluid at 3 mg/kg, ip after 1 hr; format: ADME, organism-based; conditions: read-out: Drug uptake; method in brief: as §3
[33] = Metabolic stability of the compound in dog hepatocytes assessed as loss of compound at 2 uM; format: ADME, cell-based, Canis lupus familiaris, Hepatocyte; conditions: read-out: Drug degradation
Method in brief: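 Hepatocytes from mouse, rat, dog and human; compound tested at 2 µM; percent loss of parent compound measured.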

[34] = Plasma concentration in Sprague-Dawley rat at 3 mg/kg, ip after 1 hr; format: ADME, organism-based; method in brief: as §1
[35] = target: Metabotropic glutamate receptor 2 (Homo sapiens, UniProt Q14416, E273D); assay: Agonist activity at human recombinant mGlu2 receptor E273D mutant expressed in AV12 cells assessed as stimulation of Ca2+ mobilization after 1 hr by FLIPR assay; format: functional, cell-based
Metabotropic glutamate receptor 2 (Homo sapiens, UniProt Q14416, E273D), sequence (Q14416 19-872 E273D limits assumed): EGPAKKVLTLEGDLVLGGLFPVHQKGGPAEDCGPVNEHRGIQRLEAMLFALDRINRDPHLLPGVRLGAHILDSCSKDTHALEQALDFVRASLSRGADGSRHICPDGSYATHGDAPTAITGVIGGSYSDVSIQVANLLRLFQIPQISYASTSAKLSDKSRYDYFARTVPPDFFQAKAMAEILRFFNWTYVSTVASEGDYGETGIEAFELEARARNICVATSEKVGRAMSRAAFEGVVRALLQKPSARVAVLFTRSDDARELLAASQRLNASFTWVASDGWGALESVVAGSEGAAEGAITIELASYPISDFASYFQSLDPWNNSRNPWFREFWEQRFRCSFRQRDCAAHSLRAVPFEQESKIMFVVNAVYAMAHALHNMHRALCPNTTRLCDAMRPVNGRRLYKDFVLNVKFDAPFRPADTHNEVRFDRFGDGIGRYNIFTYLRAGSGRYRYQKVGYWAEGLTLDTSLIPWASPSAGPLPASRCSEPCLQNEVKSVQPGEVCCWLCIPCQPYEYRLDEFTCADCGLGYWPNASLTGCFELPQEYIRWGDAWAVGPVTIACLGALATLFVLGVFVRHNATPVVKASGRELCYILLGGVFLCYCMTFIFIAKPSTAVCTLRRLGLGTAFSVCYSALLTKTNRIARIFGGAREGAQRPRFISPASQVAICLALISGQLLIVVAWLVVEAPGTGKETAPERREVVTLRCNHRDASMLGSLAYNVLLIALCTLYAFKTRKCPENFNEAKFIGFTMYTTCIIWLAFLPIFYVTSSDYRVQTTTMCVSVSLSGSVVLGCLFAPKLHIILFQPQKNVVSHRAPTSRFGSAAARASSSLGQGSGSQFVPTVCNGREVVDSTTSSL

[36] = Aqueous solubility of the compound at pH 7.4; format: physicochemical
[37] = target: T2, Metabotropic glutamate receptor 2; assay: Agonist activity at human recombinant mGlu2 receptor expressed in AV12 cells assessed as inhibition of forskolin-stimulated cAMP production after 20 min by fluorescence assay

- concentration at 1 h [1]: 3.01 µM
- EC50 [2]: 0.129 µM
- IC50 [3]: 2.73 µM
- EC50 [4]: > 25 µM
- EC50 [5]: 3.45 µM
- concentration at 4 h [6]: 0.314 µM
- IC50 [7]: > 12.5 µM
- Cmax [8]: 9.54 µM
- EC50 [9]: 1.17 µM
- EC50 [10]: 10.1 µM
- EC50 [11]: 5.68 µM
- Cmax [12]: 0.22 µM
- concentration at 4 h [13]: 0.0097 µM
- fraction unbound [14]: > 0.98
- EC50 [15]: 0.0201 µM
- concentration at 1 h [16]: 0.0399 µM
- Tmax [17]: 30 min
- EC50 [19]: > 25 µM
- concentration at 0.5 h [20]: 0.0488 µM
- AUC(0-t) at 24 h [22]: 4.91 µM·h
- concentration at 0.5 h [23]: 0.0973 µM
- Vd [24]: 1.01 L/kg
- bioavailability [25]: 4%
- concentration at 4 h [26]: 0.0867 µM
- inhibition at 10 µM [27]: < 10%
- Tmax [28]: 24 min
- AUC(0-t) at 24 h [29]: 10.8 µM·h
- Cmax [30]: 31.1 µM
- half-life [31]: 198 min
- concentration at 1 h [32]: 0.0864 µM
- metabolised at 2 µM [33]: < 10%
- concentration at 1 h [34]: 4.98 µM
- EC50 [35]: 0.0463 µM
- solubility [36]: > 100 µM
- EC50 [37]: 0.0056 µM
SMILES: N[C@@]1(C(=O)O)C[C@@H](Sc2nc[nH]n2)[C@H]2[C@H](C(=O)O)[C@H]21
- inhibition (INH) [18]: Not Active
- Activity [21]: Non-toxic
